According to ChEMBL document CHEMBL4602718, “Mechanism of Action of an EPAC1-Selective Competitive Partial Agonist” (J Med Chem, 2020):
One block for each compound: values may come before it. Calls of active or inactive are those of the source. The calls are words filed in the database; no cut-off is given here.

Assays:
[1] = molecular target: T1, Rap guanine nucleotide exchange factor 3 (Homo sapiens, UniProt O95398); test: Binding affinity to GST-tagged human EPAC1 CNBD (149 to 318 residues) expressed in Escherichia coli BL21 (DE3) incubated for 30 mins by 8-NBD-cAMP based competitive fluorescence assay
T1 sequence (O95398 whole entry): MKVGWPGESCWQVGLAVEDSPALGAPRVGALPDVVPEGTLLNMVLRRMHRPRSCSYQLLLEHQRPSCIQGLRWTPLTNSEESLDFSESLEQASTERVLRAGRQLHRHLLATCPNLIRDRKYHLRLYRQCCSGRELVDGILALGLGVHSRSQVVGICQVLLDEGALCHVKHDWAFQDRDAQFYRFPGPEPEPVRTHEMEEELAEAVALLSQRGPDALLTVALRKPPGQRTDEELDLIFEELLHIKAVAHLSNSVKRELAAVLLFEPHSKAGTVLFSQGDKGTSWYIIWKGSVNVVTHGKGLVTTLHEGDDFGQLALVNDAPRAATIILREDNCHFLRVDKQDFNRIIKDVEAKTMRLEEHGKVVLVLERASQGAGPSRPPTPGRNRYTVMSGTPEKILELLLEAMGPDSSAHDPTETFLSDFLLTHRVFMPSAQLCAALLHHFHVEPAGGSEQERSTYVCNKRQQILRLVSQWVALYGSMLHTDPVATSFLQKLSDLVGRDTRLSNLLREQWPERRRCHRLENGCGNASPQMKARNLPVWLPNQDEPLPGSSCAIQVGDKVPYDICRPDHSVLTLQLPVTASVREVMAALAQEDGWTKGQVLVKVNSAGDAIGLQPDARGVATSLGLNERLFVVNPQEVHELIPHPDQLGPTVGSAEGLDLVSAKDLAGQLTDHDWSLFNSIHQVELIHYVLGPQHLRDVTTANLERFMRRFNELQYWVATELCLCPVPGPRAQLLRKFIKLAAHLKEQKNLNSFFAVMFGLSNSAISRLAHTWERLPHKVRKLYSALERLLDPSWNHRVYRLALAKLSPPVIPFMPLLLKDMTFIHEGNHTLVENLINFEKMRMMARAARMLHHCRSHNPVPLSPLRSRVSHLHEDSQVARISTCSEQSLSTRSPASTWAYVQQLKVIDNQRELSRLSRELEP

[2] = molecular target: Rap guanine nucleotide exchange factor 3 (Homo sapiens, UniProt O95398, L273W); test: Binding affinity to GST-tagged human EPAC1 L273W mutant expressed in Escherichia coli BL21 (DE3) incubated for 30 mins by 8-NBD-cAMP based competitive fluorescence assay
Procedure, shortened: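 Competitive displacement of 8-NBD-cAMP from the L273W mutant of the 149–318 construct, titrating ligand in Tris pH 7.6 buffer. […] Percent bound 8-NBD-cAMP was plotted against total ligand and fitted to a competitive-binding cubic solution to give Kd.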

[3] = molecular target: T2, Rap guanine nucleotide exchange factor 3 (Homo sapiens) (UniProt O95398); test: Binding affinity to GST-tagged human EPAC1 CNBD (149 to 318 residues) expressed in Escherichia coli BL21 (DE3) incubated for 30 mins by 1H,15N-HSQC NMR spectroscopy
T2 sequence (whole entry): T1 sequence (O95398 whole entry)

[4] = molecular target: T2, Rap guanine nucleotide exchange factor 3 (Homo sapiens); test: Binding affinity to GST-tagged human EPAC1 CNBD (149 to 318 residues)expressed in Escherichia coli BL21 (DE3) assessed as compound binding to cAMP-binding sites incubated for 30 mins by CHESPA method
[5] = molecular target: T2, Rap guanine nucleotide exchange factor 3 (Homo sapiens); test: Binding affinity to GST-tagged human EPAC1 CNBD (149 to 318 residues)expressed in Escherichia coli BL21 (DE3) assessed as compound binding to phosphate binding cassette region incubated for 30 mins by CHESPA method
[6] = molecular target: T2, Rap guanine nucleotide exchange factor 3 (Homo sapiens); test: Binding affinity to GST-tagged human EPAC1 CNBD (149 to 318 residues)expressed in Escherichia coli BL21 (DE3) assessed as compound binding to base binding region incubated for 30 mins by CHESPA method
[7] = molecular target: T2, Rap guanine nucleotide exchange factor 3 (Homo sapiens); test: Binding affinity to GST-tagged human EPAC1 CNBD (149 to 318 residues)expressed in Escherichia coli BL21 (DE3) assessed as induction of conformational changes in compound by NOESY NMR spectroscopy
[8] = molecular target: T2, Rap guanine nucleotide exchange factor 3 (Homo sapiens); test: Binding affinity to GST-tagged human EPAC1 CNBD (149 to 318 residues)expressed in Escherichia coli BL21 (DE3) assessed as induction Intermolecular NOEs peaks in PBC and BBR residues by 15N-NOESY-HSQC NMR spectroscopy
[9] = molecular target: T2, Rap guanine nucleotide exchange factor 3 (Homo sapiens); test: Binding affinity to GST-tagged human EPAC1 CNBD (149 to 318 residues)expressed in Escherichia coli BL21 (DE3) by STD and guanidinium HSQC NMR analysis
[10] = molecular target: T2, Rap guanine nucleotide exchange factor 3 (Homo sapiens); test: Binding affinity to GST-tagged human EPAC1 CNBD (149 to 318 residues)expressed in Escherichia coli BL21 (DE3) assessed as binding to R279 Guanidinium residue by guanidinium HSQC NMR spectroscopy
Procedure, shortened: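 Human EPAC1 residues 149–318, wild type and R279A mutant, expressed GST-tagged in E. coli BL21(DE3) in 15N or 15N/13C M9 medium. GST tag removed by thrombin; protein purified by glutathione and anion-exchange steps. Guanidinium HSQC spectra of apo or ligand-saturated protein recorded at 700 MHz and 306 K in 50 mM Tris, 50 mM NaCl, 1 mM DTT, pH 7.6. Ligand came from a DMSO-d6 stock, with matching DMSO-d6 added to apo and cAMP-bound controls.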

[11] = molecular target: T2, Rap guanine nucleotide exchange factor 3 (Homo sapiens); test: Binding affinity to GST-tagged human EPAC1 CNBD (149 to 318 residues)expressed in Escherichia coli BL21 (DE3) assessed as induction of perturbation of allosteric network sites by CHESCA method

Chain of Rap guanine nucleotide exchange factor 3 (Homo sapiens, UniProt O95398, L273W) (O95398 whole entry L273W): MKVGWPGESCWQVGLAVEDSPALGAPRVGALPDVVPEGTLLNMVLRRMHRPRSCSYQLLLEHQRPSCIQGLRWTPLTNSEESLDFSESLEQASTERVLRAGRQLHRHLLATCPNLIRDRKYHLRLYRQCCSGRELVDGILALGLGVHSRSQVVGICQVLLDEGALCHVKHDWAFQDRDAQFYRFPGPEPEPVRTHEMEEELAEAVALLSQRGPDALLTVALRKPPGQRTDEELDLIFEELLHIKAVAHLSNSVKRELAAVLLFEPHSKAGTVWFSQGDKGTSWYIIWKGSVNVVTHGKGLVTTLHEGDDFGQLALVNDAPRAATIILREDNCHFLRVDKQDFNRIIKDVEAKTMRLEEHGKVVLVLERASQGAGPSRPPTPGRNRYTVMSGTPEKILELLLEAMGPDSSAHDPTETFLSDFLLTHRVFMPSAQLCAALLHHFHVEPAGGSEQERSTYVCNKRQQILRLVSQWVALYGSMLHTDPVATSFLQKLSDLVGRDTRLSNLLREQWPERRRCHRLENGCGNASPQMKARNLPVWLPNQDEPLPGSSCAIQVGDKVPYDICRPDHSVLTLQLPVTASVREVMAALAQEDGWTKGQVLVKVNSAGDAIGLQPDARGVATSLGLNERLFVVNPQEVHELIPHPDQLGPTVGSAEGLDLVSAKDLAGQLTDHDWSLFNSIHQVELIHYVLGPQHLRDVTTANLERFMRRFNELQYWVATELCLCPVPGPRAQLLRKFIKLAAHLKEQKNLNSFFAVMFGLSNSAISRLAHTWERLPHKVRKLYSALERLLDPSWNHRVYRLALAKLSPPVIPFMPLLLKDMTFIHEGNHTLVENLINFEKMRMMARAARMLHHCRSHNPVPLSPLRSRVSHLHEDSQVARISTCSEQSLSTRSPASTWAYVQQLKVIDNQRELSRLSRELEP

- Kd [1]: 6.6 µM
- Kd [2]: 4.9 µM
- Activity [3]: Active
- Activity [4]: Active
- Activity [5]: Active
- Activity [6]: Active
- Activity [9]: Active
- Activity [10]: Active
- Activity [11]: Active
Compound: Cc1ccc(S(=O)(=O)NC(=O)COc2ccc3ccccc3c2)c(C)c1
- Activity [7]: Active
- Activity [8]: Active

Compound: Nc1ncnc2c1ncn2[C@@H]1O[C@@H]2CO[P@@](O)(=S)O[C@H]2[C@H]1O
- Activity [10]: Active

Compound: COc1ccc(S(=O)(=O)NC(=O)COc2ccc3ccccc3c2)cc1OC
- Activity [8]: Active

Compound: COc1ccc(S(=O)(=O)NC(=O)COc2ccc3ccccc3c2)c(OC)c1
- Activity [8]: Active

Compound: COc1ccc(OC)c(S(=O)(=O)NC(=O)COc2ccc3ccccc3c2)c1
- Activity [8]: Active
